{"source": "ChEMBL document CHEMBL1134493", "about": "“2-(2-Oxo-1,4-dihydro-2H-quinazolin-3-yl)- and 2-(2,2-dioxo-1,4-dihydro-2H-2lambda6-benzo[1,2,6]thiadiazin-3-yl)-N-hydroxy-acetamides as potent and selective peptide deformylase inhibitors” (J Med Chem, 2001)", "key": {"[1]": {"test_system": "Haemophilus influenzae", "experiment": "In vitro antibacterial activity against Haemophilus influenzae 11", "format": "functional", "in_short": "(§1)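 Broth microdilution MIC per NCCLS guidelines; strains from in-house collection (ATCC and hospital isolates) stored at -80 °C; E. coli tested as permeable outer-membrane mutant DC2. MIC taken as lowest concentration preventing visible growth after 18 to 24 h at 37 °C.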"}, "[2]": {"biological_target": "T1, Peptide deformylase (Escherichia coli, UniProt Q9JN24)", "T1 sequence (Q9JN24 whole entry)": "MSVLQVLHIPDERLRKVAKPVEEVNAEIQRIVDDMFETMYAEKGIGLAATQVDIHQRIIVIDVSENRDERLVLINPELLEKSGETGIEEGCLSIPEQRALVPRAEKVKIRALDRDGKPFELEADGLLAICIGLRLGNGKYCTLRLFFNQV", "experiment": "Inhibition of the isolated native Escherichia coli peptide deformylase (PDF)"}, "[3]": {"test_system": "Moraxella catarrhalis", "experiment": "In vitro antibacterial activity against Moraxella catarrhalis RA21", "format": "functional", "in_short": "as §1"}, "[4]": {"test_system": "Escherichia coli", "experiment": "In vitro antibacterial activity against Escherichia coli", "format": "functional", "in_short": "as §1"}, "[5]": {"biological_target": "Angiotensin-converting enzyme (Homo sapiens, UniProt P12821)", "sequence (P12821 whole entry)": "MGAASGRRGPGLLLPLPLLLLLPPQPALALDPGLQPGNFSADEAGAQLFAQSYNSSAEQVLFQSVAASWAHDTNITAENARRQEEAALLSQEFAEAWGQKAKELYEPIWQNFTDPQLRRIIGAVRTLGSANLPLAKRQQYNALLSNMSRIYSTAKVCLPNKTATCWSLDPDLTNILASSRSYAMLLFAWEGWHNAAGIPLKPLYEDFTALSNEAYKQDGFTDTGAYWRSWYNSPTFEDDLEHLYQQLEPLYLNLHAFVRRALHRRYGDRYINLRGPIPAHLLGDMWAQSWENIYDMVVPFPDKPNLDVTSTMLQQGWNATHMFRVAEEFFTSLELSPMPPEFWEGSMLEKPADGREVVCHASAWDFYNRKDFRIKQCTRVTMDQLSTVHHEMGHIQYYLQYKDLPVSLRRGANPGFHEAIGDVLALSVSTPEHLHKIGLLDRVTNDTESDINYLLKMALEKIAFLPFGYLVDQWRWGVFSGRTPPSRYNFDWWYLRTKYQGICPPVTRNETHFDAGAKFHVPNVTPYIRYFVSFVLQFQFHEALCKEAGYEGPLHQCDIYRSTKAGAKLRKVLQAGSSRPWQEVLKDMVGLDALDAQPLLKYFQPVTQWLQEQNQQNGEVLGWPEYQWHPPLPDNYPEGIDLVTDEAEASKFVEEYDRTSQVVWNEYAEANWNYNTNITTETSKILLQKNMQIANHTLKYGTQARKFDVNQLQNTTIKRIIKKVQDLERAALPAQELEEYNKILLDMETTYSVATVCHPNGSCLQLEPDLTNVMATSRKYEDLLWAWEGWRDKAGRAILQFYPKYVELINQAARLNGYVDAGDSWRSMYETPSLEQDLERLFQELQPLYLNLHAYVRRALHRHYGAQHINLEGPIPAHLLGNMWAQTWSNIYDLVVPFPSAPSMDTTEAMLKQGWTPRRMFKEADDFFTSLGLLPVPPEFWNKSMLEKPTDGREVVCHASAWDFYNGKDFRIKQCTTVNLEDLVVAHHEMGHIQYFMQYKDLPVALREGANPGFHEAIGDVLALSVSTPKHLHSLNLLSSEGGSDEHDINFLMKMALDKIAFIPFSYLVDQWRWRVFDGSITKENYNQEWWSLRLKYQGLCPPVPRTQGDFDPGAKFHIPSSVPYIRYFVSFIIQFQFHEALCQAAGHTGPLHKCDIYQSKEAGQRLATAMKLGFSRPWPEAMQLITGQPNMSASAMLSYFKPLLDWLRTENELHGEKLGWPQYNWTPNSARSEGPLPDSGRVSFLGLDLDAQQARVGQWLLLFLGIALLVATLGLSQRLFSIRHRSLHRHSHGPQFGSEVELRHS", "experiment": "Inhibition against angiotensin I converting enzyme"}, "[6]": {"biological_target": "Macrophage metalloelastase (Homo sapiens, UniProt P39900)", "sequence (P39900 whole entry)": "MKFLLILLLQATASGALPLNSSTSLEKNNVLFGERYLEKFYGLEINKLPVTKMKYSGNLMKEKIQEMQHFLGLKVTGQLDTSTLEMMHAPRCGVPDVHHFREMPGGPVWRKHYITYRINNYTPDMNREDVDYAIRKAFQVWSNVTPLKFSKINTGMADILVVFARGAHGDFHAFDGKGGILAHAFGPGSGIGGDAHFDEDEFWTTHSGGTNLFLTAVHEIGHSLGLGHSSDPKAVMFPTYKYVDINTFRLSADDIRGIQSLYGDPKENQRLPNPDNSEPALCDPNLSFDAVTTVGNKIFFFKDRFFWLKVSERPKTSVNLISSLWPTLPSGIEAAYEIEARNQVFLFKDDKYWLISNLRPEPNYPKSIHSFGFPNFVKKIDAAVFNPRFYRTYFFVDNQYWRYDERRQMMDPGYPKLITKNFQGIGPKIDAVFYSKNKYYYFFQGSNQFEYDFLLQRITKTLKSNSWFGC", "experiment": "Inhibition of human macrophage elastase, matrix metalloprotease-12 (MMP-12)."}, "[7]": {"biological_target": "Collagenase 3 (Homo sapiens, UniProt P45452)", "experiment": "Inhibition of Collagenase-3, matrix metalloprotease-13 (MMP-13)."}, "[8]": {"biological_target": "Neprilysin (Homo sapiens, UniProt P08473)", "sequence (P08473 whole entry)": "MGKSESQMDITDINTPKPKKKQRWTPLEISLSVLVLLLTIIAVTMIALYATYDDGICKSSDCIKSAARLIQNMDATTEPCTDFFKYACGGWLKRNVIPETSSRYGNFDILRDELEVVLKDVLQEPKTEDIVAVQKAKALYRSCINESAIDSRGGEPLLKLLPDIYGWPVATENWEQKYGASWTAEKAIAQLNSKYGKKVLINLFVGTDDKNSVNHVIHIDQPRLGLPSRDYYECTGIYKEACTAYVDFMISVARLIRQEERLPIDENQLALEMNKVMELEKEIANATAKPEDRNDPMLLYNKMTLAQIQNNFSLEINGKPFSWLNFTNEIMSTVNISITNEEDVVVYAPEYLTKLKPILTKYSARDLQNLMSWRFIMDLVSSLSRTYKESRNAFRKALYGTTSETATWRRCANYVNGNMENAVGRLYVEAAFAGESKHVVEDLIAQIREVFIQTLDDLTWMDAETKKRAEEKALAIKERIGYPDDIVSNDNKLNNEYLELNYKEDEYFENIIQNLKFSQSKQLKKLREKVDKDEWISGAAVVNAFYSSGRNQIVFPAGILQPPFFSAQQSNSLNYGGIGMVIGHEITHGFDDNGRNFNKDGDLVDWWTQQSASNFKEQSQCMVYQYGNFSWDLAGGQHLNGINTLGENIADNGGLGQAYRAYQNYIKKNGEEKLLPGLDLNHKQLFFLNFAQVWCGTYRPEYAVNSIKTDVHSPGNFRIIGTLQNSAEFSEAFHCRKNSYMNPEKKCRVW", "experiment": "Inhibition against neutral endopeptidase"}, "[9]": {"biological_target": "T2, Endothelin-converting enzyme 1 (Homo sapiens, UniProt P42892)", "T2 sequence (P42892 whole entry)": "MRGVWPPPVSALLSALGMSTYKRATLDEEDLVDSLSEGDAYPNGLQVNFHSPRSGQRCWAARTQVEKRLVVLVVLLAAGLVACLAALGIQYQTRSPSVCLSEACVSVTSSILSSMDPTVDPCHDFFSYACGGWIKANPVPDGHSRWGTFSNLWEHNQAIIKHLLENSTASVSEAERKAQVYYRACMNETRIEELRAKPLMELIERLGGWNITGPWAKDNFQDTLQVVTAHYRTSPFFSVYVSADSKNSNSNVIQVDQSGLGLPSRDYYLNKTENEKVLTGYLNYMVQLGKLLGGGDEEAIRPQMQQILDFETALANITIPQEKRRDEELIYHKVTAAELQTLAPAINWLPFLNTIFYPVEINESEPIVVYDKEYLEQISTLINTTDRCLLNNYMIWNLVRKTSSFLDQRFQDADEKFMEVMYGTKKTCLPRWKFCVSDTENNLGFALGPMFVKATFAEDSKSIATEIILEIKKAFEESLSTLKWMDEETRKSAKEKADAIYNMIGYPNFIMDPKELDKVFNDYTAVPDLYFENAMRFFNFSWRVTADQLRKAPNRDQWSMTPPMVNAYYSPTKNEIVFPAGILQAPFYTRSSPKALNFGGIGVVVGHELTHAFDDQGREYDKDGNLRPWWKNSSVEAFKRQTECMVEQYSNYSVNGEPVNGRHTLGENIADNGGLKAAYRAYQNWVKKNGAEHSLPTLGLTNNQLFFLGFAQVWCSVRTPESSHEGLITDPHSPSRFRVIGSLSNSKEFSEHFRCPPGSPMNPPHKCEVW", "experiment": "Inhibition against endothelin-converting enzyme."}}, "data": [{"smiles": "O=C(CN1Cc2c(Br)cccc2NC1=O)NO", "values": [{"measurement": "MIC", "setting": "[1]", "value": 16, "unit": "µg/mL"}, {"measurement": "IC50", "setting": "[2]", "value": 49, "unit": "nM"}, {"measurement": "MIC", "setting": "[3]", "value": 4, "unit": "µg/mL"}, {"measurement": "MIC", "setting": "[4]", "value": 32, "unit": "µg/mL"}]}, {"smiles": "O=C(CN1Cc2c(Br)cccc2N(CC2CC2)S1(=O)=O)NO", "values": [{"measurement": "MIC", "setting": "[1]", "value": 64, "unit": "µg/mL"}, {"measurement": "MIC", "setting": "[3]", "value": 1, "unit": "µg/mL"}, {"measurement": "MIC", "setting": "[4]", "value": 64, "unit": "µg/mL"}]}, {"smiles": "O=C(CN1Cc2c(F)cccc2NC1=O)NO", "values": [{"measurement": "MIC", "setting": "[1]", "value": 64, "unit": "µg/mL"}, {"measurement": "IC50", "setting": "[2]", "value": 870, "unit": "nM"}, {"measurement": "MIC", "setting": "[3]", "value": 16, "unit": "µg/mL"}, {"measurement": "MIC", "setting": "[4]", "value": "> 64", "unit": "µg/mL"}]}, {"smiles": "O=C(CN1Cc2c(Cl)cccc2NC1=O)NO", "values": [{"measurement": "IC50", "setting": "[5]", "value": 90, "unit": "µM"}, {"measurement": "MIC", "setting": "[1]", "value": 8, "unit": "µg/mL"}, {"measurement": "IC50", "setting": "[2]", "value": 310, "unit": "nM"}, {"measurement": "MIC", "setting": "[3]", "value": 2, "unit": "µg/mL"}, {"measurement": "MIC", "setting": "[4]", "value": 16, "unit": "µg/mL"}, {"measurement": "IC50", "setting": "[6]", "value": "> 100", "unit": "µM"}, {"measurement": "IC50", "setting": "[7]", "value": 460, "unit": "nM"}, {"measurement": "IC50", "setting": "[8]", "value": "> 100", "unit": "µM"}, {"measurement": "IC50", "setting": "[9]", "value": "> 10", "unit": "µM"}]}, {"smiles": "O=C(CN1Cc2c(Br)cccc2NS1(=O)=O)NO", "values": [{"measurement": "MIC", "setting": "[1]", "value": "> 64", "unit": "µg/mL"}, {"measurement": "IC50", "setting": "[2]", "value": 98, "unit": "nM"}, {"measurement": "MIC", "setting": "[3]", "value": 4, "unit": "µg/mL"}, {"measurement": "MIC", "setting": "[4]", "value": 32, "unit": "µg/mL"}]}, {"smiles": "O=C(CN1Cc2c(cccc2C(F)(F)F)NC1=O)NO", "values": [{"measurement": "MIC", "setting": "[1]", "value": 64, "unit": "µg/mL"}, {"measurement": "IC50", "setting": "[2]", "value": 230, "unit": "nM"}, {"measurement": "MIC", "setting": "[3]", "value": 8, "unit": "µg/mL"}, {"measurement": "MIC", "setting": "[4]", "value": 64, "unit": "µg/mL"}]}, {"smiles": "O=C(CN1Cc2ccccc2NS1(=O)=O)NO", "values": [{"measurement": "MIC", "setting": "[1]", "value": "> 64", "unit": "µg/mL"}, {"measurement": "IC50", "setting": "[2]", "value": 760, "unit": "nM"}, {"measurement": "MIC", "setting": "[3]", "value": "> 64", "unit": "µg/mL"}, {"measurement": "MIC", "setting": "[4]", "value": "> 64", "unit": "µg/mL"}]}, {"smiles": "O=C(CN1Cc2ccccc2NC1=O)NO", "values": [{"measurement": "MIC", "setting": "[1]", "value": "> 64", "unit": "µg/mL"}, {"measurement": "MIC", "setting": "[3]", "value": "> 64", "unit": "µg/mL"}, {"measurement": "MIC", "setting": "[4]", "value": "> 64", "unit": "µg/mL"}]}, {"smiles": "O=C(CN1Cc2c(F)cccc2NS1(=O)=O)NO", "values": [{"measurement": "MIC", "setting": "[1]", "value": "> 64", "unit": "µg/mL"}, {"measurement": "IC50", "setting": "[2]", "value": 870, "unit": "nM"}, {"measurement": "MIC", "setting": "[3]", "value": "> 64", "unit": "µg/mL"}, {"measurement": "MIC", "setting": "[4]", "value": "> 64", "unit": "µg/mL"}]}, {"smiles": "O=C(CN1Cc2c(cccc2C(F)(F)F)NS1(=O)=O)NO", "values": [{"measurement": "MIC", "setting": "[1]", "value": 32, "unit": "µg/mL"}, {"measurement": "IC50", "setting": "[2]", "value": 130, "unit": "nM"}, {"measurement": "MIC", "setting": "[3]", "value": 8, "unit": "µg/mL"}, {"measurement": "MIC", "setting": "[4]", "value": "> 64", "unit": "µg/mL"}]}, {"smiles": "O=C(CN1Cc2c(Cl)cccc2N(CC2CC2)S1(=O)=O)NO", "values": [{"measurement": "MIC", "setting": "[1]", "value": 64, "unit": "µg/mL"}, {"measurement": "IC50", "setting": "[2]", "value": 110, "unit": "nM"}, {"measurement": "MIC", "setting": "[3]", "value": 4, "unit": "µg/mL"}, {"measurement": "MIC", "setting": "[4]", "value": "> 64", "unit": "µg/mL"}]}, {"smiles": "NNC(=O)CN1Cc2c(Cl)cccc2NC1=O", "values": [{"measurement": "IC50", "setting": "[2]", "value": 27000, "unit": "nM"}, {"measurement": "MIC", "setting": "[4]", "value": 50, "unit": "µg/mL"}]}, {"smiles": "O=C(CN1Cc2c(Cl)cccc2N(CCCc2ccccc2)S1(=O)=O)NO", "values": [{"measurement": "MIC", "setting": "[1]", "value": 32, "unit": "µg/mL"}, {"measurement": "MIC", "setting": "[3]", "value": 8, "unit": "µg/mL"}, {"measurement": "MIC", "setting": "[4]", "value": "> 64", "unit": "µg/mL"}]}, {"smiles": "CCCCN1c2cccc(Cl)c2CN(CC(=O)NO)S1(=O)=O", "values": [{"measurement": "MIC", "setting": "[1]", "value": 64, "unit": "µg/mL"}, {"measurement": "IC50", "setting": "[2]", "value": 590, "unit": "nM"}, {"measurement": "MIC", "setting": "[3]", "value": 2, "unit": "µg/mL"}, {"measurement": "MIC", "setting": "[4]", "value": "> 64", "unit": "µg/mL"}]}, {"smiles": "O=C(CN1Cc2c(Cl)cccc2NS1(=O)=O)NO", "values": [{"measurement": "IC50", "setting": "[5]", "value": "> 100", "unit": "µM"}, {"measurement": "MIC", "setting": "[1]", "value": 16, "unit": "µg/mL"}, {"measurement": "IC50", "setting": "[2]", "value": 120, "unit": "nM"}, {"measurement": "MIC", "setting": "[3]", "value": 8, "unit": "µg/mL"}, {"measurement": "MIC", "setting": "[4]", "value": "> 64", "unit": "µg/mL"}, {"measurement": "IC50", "setting": "[6]", "value": "> 100", "unit": "µM"}, {"measurement": "IC50", "setting": "[7]", "value": "> 500", "unit": "nM"}, {"measurement": "IC50", "setting": "[8]", "value": "> 100", "unit": "µM"}, {"measurement": "IC50", "setting": "[9]", "value": "> 10", "unit": "µM"}]}, {"smiles": "O=C(CN1Cc2c(Cl)cccc2N(Cc2ccccc2)S1(=O)=O)NO", "values": [{"measurement": "MIC", "setting": "[1]", "value": 32, "unit": "µg/mL"}, {"measurement": "MIC", "setting": "[3]", "value": 8, "unit": "µg/mL"}, {"measurement": "MIC", "setting": "[4]", "value": 64, "unit": "µg/mL"}]}]}
